In data set [1] the target is T1, Adenosine kinase (Homo sapiens, UniProt P55263). The experiment in a line: Drug metabolism in human BJ cells assessed as ADK-mediated compound phosphorylation level per 5x10^5 cells at 1 umol/L after 1 hr by UPLC-MS/MS analysis. The format is ADME, cell-based. The settings on record: 1 µM. In outline:
(§1)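 BJ (normal) and HCT116 (malignant) cells exposed to nucleoside at 1 or 10 μmol/L for 1 or 3 h. Intracellular nucleoside and its monophosphate quantified against synthetic monophosphate standards. Values given as pmol per 5 × 10^5 cells.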

Data set [2] has as its target T1, Adenosine kinase. As to the kind of experiment: Drug metabolism in human BJ cells assessed as ADK-mediated compound phosphorylation level per 5x10^5 cells at 10 umol/L after 3 hrs by UPLC-MS/MS analysis. Format: ADME, cell-based. The note with it: 10 µM. The method, boiled down: as §1
Data set [3] deals with T1, Adenosine kinase. The experiment in a line: Drug metabolism in human BJ cells assessed as ADK-mediated compound phosphorylation level per 5x10^5 cells at 1 umol/L after 3 hrs by UPLC-MS/MS analysis. Format: ADME, cell-based. The note with it: 1 µM. In outline:
as §1

For data set [4], the target named is T1, Adenosine kinase. The experiment in a line: Drug metabolism in human HCT116 cells assessed as ADK-mediated compound phosphorylation level per 5x10^5 cells at 1 umol/L after 1 hr by UPLC-MS/MS analysis. Format: ADME, cell-based. The note with it: 1 µM. In outline: as §1
The target of data set [5] is T1, Adenosine kinase. As to the kind of experiment: Drug metabolism in human BJ cells assessed as ADK-mediated compound phosphorylation level per 5x10^5 cells at 10 umol/L after 1 hr by UPLC-MS/MS analysis. Format: ADME, cell-based. The settings on record: 10 µM. In outline:
as §1

The target of data set [6] is T1, Adenosine kinase. As to the kind of experiment: Drug metabolism in human HCT116 cells assessed as ADK-mediated compound phosphorylation level per 5x10^5 cells at 10 umol/L after 3 hrs by UPLC-MS/MS analysis. Format: ADME, cell-based. The note with it: 10 µM. In outline:
as §1

Data set [7] has as its target T1, Adenosine kinase. As to the kind of experiment: Drug metabolism in human HCT116 cells assessed as ADK-mediated compound phosphorylation level per 5x10^5 cells at 10 umol/L after 1 hr by UPLC-MS/MS analysis. Format: ADME, cell-based. The settings on record: 10 µM. The method, boiled down:
as §1

Data set [8] deals with T1, Adenosine kinase. The experiment in a line: Drug metabolism in human HCT116 cells assessed as ADK-mediated compound phosphorylation level per 5x10^5 cells at 1 umol/L after 3 hrs by UPLC-MS/MS analysis. The format is ADME, cell-based. The note with it: 1 µM. The method, boiled down:
as §1

The next data set deals with DNA. The experiment in a line: Induction of DNA damage in human U2OS cells transfected with 53BP1-GFP fusion gene assessed as increase in number of foci per nucleus measured at 1 hr intervals for 11 hrs by fluorescence-based assay. The format is functional, cell-based. The method, boiled down:
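U2OS osteosarcoma reporter line stably expressing 53BP1-GFP treated up to 11 h, with etoposide as the double-strand-break reference. 53BP1 foci in nuclei imaged by confocal microscopy (40× objective).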

Calls of active or inactive are those of the source. No cut-off for these calls is given here.

T1 sequence (P55263 whole entry): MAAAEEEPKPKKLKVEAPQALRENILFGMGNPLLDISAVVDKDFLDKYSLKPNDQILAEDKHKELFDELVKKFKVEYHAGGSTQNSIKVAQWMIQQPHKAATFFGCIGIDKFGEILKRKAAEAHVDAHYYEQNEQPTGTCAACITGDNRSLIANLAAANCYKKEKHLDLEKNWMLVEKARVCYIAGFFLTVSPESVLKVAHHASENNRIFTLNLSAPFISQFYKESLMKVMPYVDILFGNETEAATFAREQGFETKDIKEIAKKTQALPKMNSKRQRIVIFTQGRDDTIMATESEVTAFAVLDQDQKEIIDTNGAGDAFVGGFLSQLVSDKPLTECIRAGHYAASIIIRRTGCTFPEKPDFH

Regarding `Cc1ncnc2c1c1c(ccn1C)n2[C@@H]1O[C@H](COP(=O)([O-])O)[C@@H](O)[C@H]1O.[Na+]`, the Drug metabolism at Adenosine kinase [1] is given as 220.92 pmol; at Adenosine kinase [2] it was 5041.67 pmol; on Adenosine kinase [3] it was 332.63 pmol; at Adenosine kinase [4] it was 466.96 pmol; on Adenosine kinase [5] it was 1531.57 pmol; at Adenosine kinase [6], 12049.83 pmol. In addition, the figures for the Drug metabolism on Adenosine kinase [7] and at Adenosine kinase [8] were 8868.83 pmol and 1079.19 pmol, respectively.

With `Cc1ncnc2c1c1occc1n2[C@@H]1O[C@H](COP(=O)([O-])O)[C@@H](O)[C@H]1O.[Na+]`, the Drug metabolism at Adenosine kinase [1] was found to be 223.51 pmol; on Adenosine kinase [2], 4920.41 pmol; at Adenosine kinase [3], 241.05 pmol; at Adenosine kinase [4], 511.81 pmol; on Adenosine kinase [5], 4488.64 pmol; at Adenosine kinase [6], 12533.33 pmol. The results for the Drug metabolism at Adenosine kinase [7] and at Adenosine kinase [8] were 9531.67 pmol and 1167.4 pmol, respectively.

For `COc1cc([C@@H]2c3cc4c(cc3[C@@H](O[C@@H]3O[C@@H]5CO[C@@H](C)O[C@H]5[C@H](O)[C@H]3O)[C@H]3COC(=O)[C@H]23)OCO4)cc(OC)c1O`, the outcome in the data set with DNA was Active.

Source of the values: ChEMBL document CHEMBL4330056, “Synthesis and Cytotoxic and Antiviral Profiling of Pyrrolo- and Furo-Fused 7-Deazapurine Ribonucleosides” (J Med Chem, 2018).
